# Hits are enriched below; roughly 2.5% of the tested compounds scored in any of these assays.
# NadD inh: inhibitors of S. aureus NadD, primary screen, biochemical, colorimetric, uHTS; Nicotinate-nucleotide adenylyltransferase NadD (Staphylococcus aureus N315); actives 0.78% (n = 360,000); purified NadD enzyme, colorimetric absorbance read-out; inhibition, % at 20 µM; AID 602399, 2012; in the data active = inhibition above about 26%
# Beta2AR agonist: beta2AR agonists driving receptor internalization, primary screen, cell-based, FAP fluorogen, flow cytometry | response, % (no concentration beside the values) | actives 0.43% (n = 340,000) | Am2.2-beta2AR cells | Beta-2 adrenergic receptor (Homo sapiens), P07550;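 active = response above a set limit, near 3 SD of response in nonfluorescent compounds, cut at about 42% in these data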
# Target sequence (P07550 whole entry, looked up): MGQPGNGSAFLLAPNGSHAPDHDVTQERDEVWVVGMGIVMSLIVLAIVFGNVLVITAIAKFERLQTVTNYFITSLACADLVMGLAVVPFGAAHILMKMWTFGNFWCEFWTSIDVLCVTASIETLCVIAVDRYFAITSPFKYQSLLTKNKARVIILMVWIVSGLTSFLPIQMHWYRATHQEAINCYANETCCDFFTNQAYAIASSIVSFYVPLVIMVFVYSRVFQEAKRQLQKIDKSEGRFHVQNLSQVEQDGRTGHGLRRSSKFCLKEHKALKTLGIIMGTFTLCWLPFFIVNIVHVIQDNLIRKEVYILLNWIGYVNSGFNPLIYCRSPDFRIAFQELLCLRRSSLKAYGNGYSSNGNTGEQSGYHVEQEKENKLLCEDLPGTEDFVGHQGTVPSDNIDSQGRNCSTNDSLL
# SENP1 inh: human SENP1 catalytic domain inhibitors, primary screen, biochemical, FRET, uHTS | recombinant SENP1 catalytic domain, CyPet-SUMO1-YPet FRET cleavage | inhibition, % at 10 µM | actives 0.21% (n = 360,000);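 active = inhibition at least 30% at 10 µM, raw YFP signal under a set limit, fluorescence ratio 0.5 to 1.5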;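 also: 0% = enzyme with DMSO and 100% = no enzyme wells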
# Target sequence (Q9P0U3 419-644 limits assumed): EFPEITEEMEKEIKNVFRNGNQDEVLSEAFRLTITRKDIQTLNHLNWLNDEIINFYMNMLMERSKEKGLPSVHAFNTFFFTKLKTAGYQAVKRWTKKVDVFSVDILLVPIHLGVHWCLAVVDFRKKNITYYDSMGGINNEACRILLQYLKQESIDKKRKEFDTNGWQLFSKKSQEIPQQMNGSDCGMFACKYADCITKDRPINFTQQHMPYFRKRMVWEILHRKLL
#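 Material – human SENP1 catalytic domain · Input – SENP1 enzyme, 20 pM final · Compound dosing – single concentration of 10 µM compound, 0.5% DMSO final · Timing – enzyme reaction for 50 min at room temperature, dark · Measured by – FRET fluorescence in CFP and YFP emission channels · Control set – no-enzyme wells low, DMSO-plus-enzyme wells high control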
# GRK2 inh: compounds blocking aptamer binding on GRK2 – biochemical, human GRK2, bead flow cytometry, HTS, primary screen; Beta-adrenergic receptor kinase 1 (Homo sapiens), P25098; FAM-aptamer displacement from GRK2; inhibition of aptamer binding, % at 10 µM; actives 0.59% (n = 330,000); AID 488847, 2010;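 active = inhibition of aptamer binding above 40%, roughly 3 SD of noise, on plates passing a quality check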;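 also: median bead fluorescence of bound FAM aptamer so fluorescent compounds give negative values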
# ABHD5-PLIN5 inh: ABHD5-PLIN5 interaction inhibitors, primary screen, cell lysate, split luciferase complementation, luminescence. Perilipin-5 (Homo sapiens) + 1-acylglycerol-3-phosphate O-acyltransferase ABHD5 (Homo …. Split G. princeps luciferase complementation, 4 h. inhibition, % at 4 µM. actives 0.78% (n = 360,000);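 active = inhibition above the mean inhibition across every tested compound plus 3 SD, cut at about 22% in these data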;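 also: 0% = DMSO only wells and the 100% control is not disclosed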
# * marks the source's active call; other numbers are inactive results; . = no result shown; ! = not active in a repeat.
SMILES,NadD inh,Beta2AR agonist,SENP1 inh,GRK2 inh,ABHD5-PLIN5 inh
Cc1ccc(S(=O)(=O)Nc2cccc(C(=O)N3CCOCC3)c2)c(C)c1NS(C)(=O)=O,-0.7,12.3,0.0,0.0,1.2
COc1cc(C2(c3ccc(O)c(OC)c3)C(=O)Nc3c(C)cc(Br)cc32)ccc1O,-1.9,19.2,-15.6,.,-1.1
Cc1cc(=O)oc2ccc(OCC(=O)N(Cc3ccc(F)cc3)Cc3ccco3)cc12,8.9,60.9*,-1.3,0.0,0.3
CC(C)c1ccc2c(c1)CCC1C(C)(CN)CCCC21C (centres undefined),2.3,43.5*,-0.8,0.0,-1.4
COc1cccc(-c2cccc(-c3nc(C(=O)NCc4ccc(Oc5ccccc5)cc4)cc4c3[C@H](CCO)N(S(=O)C(C)(C)C)C4)c2)c1 (some centres undefined),30.6*,.,-10.8,.,14.3
O=C(N/N=C/c1ccc(-c2ccc(S(=O)(=O)Nc3ncccn3)cc2)o1)c1cc2ccccc2cc1O,81.3*,-1.0,-12.4,0.0,1.8
CCOc1ccc(N2C(=O)CC(Sc3nnnn3-c3ccccc3)C2=O)cc1 (centres undefined),-6.7,16.2,0.2,.,26.9*
CCCCNC(=S)NCc1ccc2c(c1)cc(C)n2C,1.1,1.9,-3.0,20.0,2.2
Cc1ccc(S(=O)(=O)N2CCCCC2)cc1NC(=O)COC(=O)c1cccn1C,-3.5,9.6,1.8,3.0,-4.3
N#CCCN(C(=O)c1cc2c(s1)-c1ccccc1S(=O)(=O)C2)c1ccccc1,-3.1,0.9,1.6,1.0,-3.0
O=C(Nc1ccc(OC(F)(F)F)cc1)C1CCCCN1S(=O)(=O)c1ccccc1 (centres undefined),-5.6,2.6,1.5,.,-9.9
COc1ccc(C2Nc3ccccc3C(=O)N2Cc2ccco2)cc1COc1ccc(NC(C)=O)cc1 (centres undefined),3.6,-14.9,-4.2,2.0,8.8
Cc1ccc(S(=O)(=O)N(C)c2ccc(C(=O)NCC(c3ccco3)N3CCCC3)cc2)cc1 (centres undefined),-4.6,.,-2.7,.,-7.8
CCOC(=O)C(=CN=C(N)Nc1nc2ccccc2o1)C(=O)OCC,-6.8,3.7,-0.8,0.0,0.2
CSc1ccccc1C(=O)Nc1cccc([N+](=O)[O-])c1,-8.0,-4.7,1.6,2.0,-1.1
CCCc1ncc(CN2CCCC(C(=O)Nc3ccc(-c4cccc(OC)c4)cc3)C2)cn1 (centres undefined),-3.9,12.8,0.2,0.0,-4.0
C[C@H](NC(=O)c1[nH]cnc1C(=O)Nc1ccc(CNC(=O)OC(C)(C)C)cc1)C(=O)OCc1ccccc1,15.5,47.7*,1.1,2.0,5.3
Cc1cccc2c1c1ccc3c(c1n2C)C(=O)C=CC3=O,50.2*,88.5*,22.1,.,-10.0
CC1CCN(C2=NN3C(=N)/C(=C\c4ccc(OC(=O)c5ccco5)cc4)C(=O)N=C3S2)CC1,37.5*,26.4,-91.0,4.0,4.7
CCOc1cccc2c1OC(c1cc(OC)c(OC)c(OC)c1)N1N=C(c3ccc(C)o3)CC21 (centres undefined),5.5,-107.8,-25.2,2.0,24.8*
CCc1ccccc1OCC(=O)N1CCN(c2ncccn2)CC1,1.4,-0.8,-0.6,.,10.9
CCNc1c(NC(=O)C2CCC(C)CC2)c(=O)oc2ccccc12 (centres undefined),-2.2,10.4,1.5,0.0,3.7
Cc1nc2ccc(CN(C)c3ccc(C(=O)N[C@@H](CCC(=O)O)C(=O)O)s3)cc2c(=O)[nH]1,.,.,.,53.0*,.
Cc1ccc2nc(C)cc(C(=O)N3CCCC(N4CCN(c5ccccc5C)CC4)C3)c2c1 (centres undefined),2.5,4.1,-1.4,0.0,-1.0
O=Cc1cc2ccccc2nc1SCc1ccc(Cl)cc1,-0.4,45.5*,-11.6,0.0,-3.0
SMILES,NadD inh,Beta2AR agonist,SENP1 inh,GRK2 inh,ABHD5-PLIN5 inh
O=S(=O)(NCC1(N2CCOCC2)CCCCC1)c1ccc(F)c(F)c1F,-1.3,-0.6,0.0,1.0,3.3
CC1(C)C2CCC1(CS(=O)(=O)NC(CC(=O)O)c1cccc(Br)c1)C(=O)C2 (centres undefined),-4.6,-1.5,-0.9,0.0,-18.9
CCc1ccc(S(=O)(=O)/N=C2/C=C(Sc3ncn[nH]3)C(=O)c3ccccc32)cc1,70.6*,55.1*,6.3,6.0,32.3*
CCOc1cccc2sc(N(CCN(C)C)C(=O)c3cc4ccccc4cc3OC)nc12,2.6,21.3,3.3,0.0,23.0*
COc1ccc(NC(=O)CN2C(=O)S/C(=C/c3cccn3-c3ccc(C(=O)O)cc3)C2=O)cc1,11.3,0.2,-15.1,49.0*,0.3
CC(=O)Nc1ccc(S(=O)(=O)NCCC(=O)OCC(=O)NCc2ccccc2)cc1,-6.9,4.7,1.2,1.0,4.3
COc1ccccc1NC(=O)c1cc2c(CO)cnc(C)c2oc1=Nc1cccc(C(N)=O)c1,-7.7,57.9*,2.8,1.0,-5.5
O=C(/C=C/c1ccc(Cl)cc1)N1CCN(Cc2ccccc2)CC1,-5.4,-10.7,1.0,44.0*,6.0
CCOC(=O)c1ccc(NC2=CC(=O)C(=O)c3ccccc32)cc1,46.6*,6.7,11.5,0.0,-6.4
Cc1ccc(/C=C2\Oc3c(ccc(O)c3CN3CCN(CCO)CC3)C2=O)cc1,2.9,7.8,-28.6,0.0,22.8*
Cc1onc(-c2ccccc2)c1C(=O)NC(=S)NNC(=O)c1cccnc1,1.3,1.8,2.2,0.0,-1.9
COc1cc(NC(=S)NCCCO)c(OC)cc1Cl,0.2,3.7,0.5,42.0*,1.1
Cc1ccc(S(=O)(=O)NC2=C(N3CCN(Cc4ccccc4)CC3)C(=O)c3ccccc3C2=O)cc1,7.8,53.1*,-10.7,0.0,-21.7
Cc1cc(/C=C(\C#N)c2nc3ccccc3[nH]2)c(C)n1C,9.3,-2.0,-42.9,3.0,2.7
O=C(COC(=O)c1ccc(Br)cc1)NCc1ccccc1,-2.3,-1.9,5.2,2.0,0.1
Oc1ccc(/C=N/N2CCCCC2)c(O)c1O,4.0,1.0,37.5*,3.0,-10.3
C[C@@H](CN1CCC[C@H]1CN1C(N)=NC[C@@H]1Cc1ccccc1)N1C[C@@H](Cc2ccccc2)N(CCc2ccc(Cl)c(Cl)c2)C1=N,4.4,7.5,-3.0,0.0,40.5*
Cc1[nH]n(-c2nc(-c3ccc(Cl)cc3)cs2)c(=O)c1N=Nc1ccc(O)cc1,36.7*,13.8,20.5,2.0,1.1
O=c1[nH]c(C2CCCN(S(=O)(=O)c3ccccc3)C2)nc2c1nnn2Cc1cccc(Cl)c1 (centres undefined),18.0,-0.2,3.5,8.0,-9.5
COc1cccc(N=Nc2ccc(O)c3ncccc23)c1,34.3*,8.9,2.9,1.0,1.8
CCn1c(=O)c(C(=O)Nc2nc3ccccc3[nH]2)c(O)c2ccccc21,15.2,-7.6,-25.8,81.0*,0.8
Oc1ccc2ccccc2c1CN1CCN(C/C=C/c2ccccc2)CC1,-4.0,-3.4,1.0,13.0,5.2
Oc1ccc(C[C@@H](CN2CCC[C@@H]2CN2C(=S)NC[C@@H]2Cc2ccccc2)N2C[C@H](Cc3ccccc3)N(CCc3ccccc3)C2=S)cc1,20.4,.,2.4,.,10.7

# Source: PubChem
